Laboratory results taken from ChEMBL document CHEMBL4823301, “Synthesis of acyclic nucleoside phosphonates targeting flavin-dependent thymidylate synthase in Mycobacterium tuberculosis” (Bioorg Med Chem, 2021).
pKi: −log10 of the molar value. Calls of active or inactive are those of the source. The rule behind the calls is not given here.

Assays:
[1] = target: T1, Flavin-dependent thymidylate synthase (Mycobacterium tuberculosis) (UniProt P9WG57); test: Inhibition of Mycobacterium tuberculosis H37Rv ThyX expressed in Escherichia coli BL21(DE3) using 100 uM dUMP as substrate in presence of FAD cofactor at 200 uM incubated for 10 mins prior to the injection of NADPH and measured upto 20 mins by NADPH oxidase based spectrophotometric analysis relative to control; conditions: time 30.0 min
T1 sequence (whole entry): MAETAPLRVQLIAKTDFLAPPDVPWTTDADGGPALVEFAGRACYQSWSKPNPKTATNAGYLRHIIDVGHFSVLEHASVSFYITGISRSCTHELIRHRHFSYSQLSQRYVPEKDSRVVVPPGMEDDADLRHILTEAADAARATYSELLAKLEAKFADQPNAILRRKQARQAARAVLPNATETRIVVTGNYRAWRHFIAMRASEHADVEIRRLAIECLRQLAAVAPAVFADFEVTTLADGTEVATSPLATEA
How it was run: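 Mtb ThyX from E. coli BL21(DE3)/pLysS carrying pET24d, purified and stored at −20 °C, with a FAD:ThyX ratio of 1:3. Compound was preincubated 10 min at 25 °C. Injected NADPH started the reaction, and A340 fall was read up to 20 min. Duplicates; % inhibition = (1−Vi/Vo)×100 from initial rates.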

[2] = target: T1, Flavin-dependent thymidylate synthase (Mycobacterium tuberculosis); test: Inhibition of Mycobacterium tuberculosis H37Rv ThyX expressed in Escherichia coli BL21(DE3) using 100 uM dUMP as substrate in absence of FAD cofactor at 200 uM incubated for 10 mins prior to the injection of NADPH and measured upto 20 mins by NADPH oxidase based spectrophotometric analysis; conditions: time 30.0 min
[3] = target: T1, Flavin-dependent thymidylate synthase (Mycobacterium tuberculosis); test: Inhibition of Mycobacterium tuberculosis H37Rv ThyX expressed in Escherichia coli BL21(DE3) using 10 uM dUMP as substrate in presence of FAD cofactor at 200 uM incubated for 10 mins prior to the injection of NADPH and measured upto 20 mins by NADPH oxidase based spectrophotometric analysis; conditions: time 30.0 min
[4] = Inhibition of flavin-dependent thymidylate synthetase (unknown origin); design: species or system Bacteria

| Compound | inhibition [1] [%] | inhibition [2] | inhibition [3] | pKi [4] |
| --- | --- | --- | --- | --- |
| CCCCCCCC(=O)NCC#Cc1ccc2c(=O)[nH]c(=O)n(CC=CCP(=O)(O)O)c2c1 | 14.9 | inactive | inactive |  |
| O=C1c2ccccc2C(=O)C(c2ccco2)C1O (configuration not stated) |  |  |  | 7.55 |
| CCCCCCCC(=O)NCC#Cc1ccc2c(c1)c(=O)[nH]c(=O)n2CC=CCP(=O)(O)O | 0 | inactive | inactive |  |
| CCCCCCCC(=O)NCC#Cc1cn(CC=CCP(=O)(O)O)c(=O)[nH]c1=O | 0 | inactive | inactive |  |
| COc1ccc2c(=O)[nH]c(=O)n(CC=CCP(=O)(O)O)c2c1 | 26.4 | inactive | inactive |  |
| CCCCCCNC(=O)NCC#Cc1ccc2c(=O)[nH]c(=O)n(CC=CCP(=O)(O)O)c2c1 | 31.8 | inactive | inactive |  |
| O=C(Cc1ccccc1)NCC#Cc1ccc2c(c1)c(=O)[nH]c(=O)n2CC=CCP(=O)(O)O | 0 | inactive | inactive |  |
| CCCCCCNC(=O)NCC#Cc1ccc2c(c1)c(=O)[nH]c(=O)n2CC=CCP(=O)(O)O | 14.9 | inactive | inactive |  |
| O=c1[nH]c(=O)n(CC=CCP(=O)(O)O)cc1Cc1ccccc1 | 23.7 | inactive | inactive |  |
| O=C(Cc1ccccc1)NCC#Cc1ccc2c(=O)[nH]c(=O)n(CC=CCP(=O)(O)O)c2c1 | 14.7 | inactive | inactive |  |
| Cc1ccc2c(c1)c(=O)[nH]c(=O)n2CC=CCP(=O)(O)O | 26.2 | inactive | inactive |  |
| O=c1[nH]c(=O)n(CC=CCP(=O)(O)O)c2ccccc12 | 15.8 | inactive | inactive |  |
| CCCCCCNC(=O)NCC#Cc1cn(CC=CCP(=O)(O)O)c(=O)[nH]c1=O | 0 | inactive | inactive |  |
